“Also recorded” adds a separate entry of the source. Where two headings read alike, the source gives them in different places.
Assays:
[1] = type: in vivo, human
[2] = system: estrogen receptor-positive advanced breast cancer; settings: entinostat plus exemestane; prolonged from 19.8; cited from earlier work
[3] = system: HR+/HER2− advanced breast cancer; assay: Efficacy by RECIST 1.1, additional 21 patients; type: in vivo, human
Outline: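 Additional cohort of 21 postmenopausal women aged ≤65 years. All had ER- and/or PR-positive (>1%) disease, ECOG 0–1 and progression after letrozole/anastrozole, with no prior HDAC inhibitor. […] Response was assessed by RECIST 1.1, with CR/PR confirmed at least 4 weeks after the initial response.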

[4] = Safety and DLT evaluation; type: in vivo, human
[5] = Plasma pharmacokinetics of entinostat; type: in vivo, human
[6] = additional 21 patients, entinostat 5 mg/week + exemestane 25 mg/day
[7] = DLT observation stage, 5 mg group
[8] = Stage I, 3 mg/week monotherapy, n=4
[9] = Stage I, 5 mg/week monotherapy, n=12
[10] = Stage I, 7 mg/week monotherapy, n=3
[11] = most common grade 3/4 AEs, 19 dose-escalation patients, stage not stated
[12] = female, human, plasma, po, 3 mg
[13] = female, human, plasma, po, 3 mg/week
[14] = female, human, plasma, po, 5 mg
[15] = female, human, plasma, po, 5 mg/week
[16] = female, human, plasma, po, 7 mg
[17] = female, human, plasma, po, 7 mg/week

Compound: Nc1ccccc1NC(=O)c1ccc(CNC(=O)OCc2cccnc2)cc1 [Entinostat]
- Grade 3/4 anemia [1, 6]: 9.5%
- Grade 3/4 fatigue [1, 6]: 9.5%
- Grade 3/4 neutropenia [1, 6]: 38%
- Grade 3/4 thrombocytopenia [1, 6]: 9.5%
- Occurrence rate of thrombocytopenia ([1]; entinostat in combination with exemestane, as quoted in Discussion): 10%
- Overall survival (OS) [2]: 28.1 months
- ORR (CR+PR) ([3]; 21 patients, entinostat 5 mg + exemestane 25 mg, 95% CI: 1.17–30.38): 9.52%
- Clinical benefit rate (CBR, CR+PR+SD over 24 weeks) ([3]; 21 patients, entinostat 5 mg + exemestane 25 mg, 95% CI: 21.82–65.98): 42.86%
- Median progression-free survival [3, 6]: 9.41 months
- Tolerability ([4]; 3, 5, 7 mg/week): well tolerated at all doses
- Grade 3/4 AEs [4, 7]: 16.7%
- Suspicious DLT (G3 ventricular tachycardia) [4, 7]: one
- Grade 3/4 AEs ([4]; DLT observation stage, 7 mg group): 33.3%
- CTCAE grade 3 AE ([4]; Stage I, 3 mg/week group): no CTCAE grade 3 AE occurred
- AKP elevation, entinostat-related AE of all grades [4, 8]: 0 No. (%)
- ALT elevation, entinostat-related AE of all grades [4, 8]: 0 No. (%)
- AST elevation, entinostat-related AE of all grades [4, 8]: 0 No. (%)
- Abdominal pain, entinostat-related AE of all grades [4, 8]: 0 No. (%)
- Anemia, entinostat-related AE of all grades [4, 8]: 2 (50) No. (%)
- Back pain, entinostat-related AE of all grades [4, 8]: 0 No. (%)
- Chest pain, entinostat-related AE of all grades [4, 8]: 0 No. (%)
- Creatine increase, entinostat-related AE of all grades [4, 8]: 0 No. (%)
- Creatinine phosphokinase increase, entinostat-related AE of all grades [4, 8]: 0 No. (%)
- Debilitation, entinostat-related AE of all grades [4, 8]: 0 No. (%)
- Diarrhea, entinostat-related AE of all grades [4, 8]: 0 No. (%)
- Fatigue, entinostat-related AE of all grades [4, 8]: 0 No. (%)
- Flatulence, entinostat-related AE of all grades [4, 8]: 0 No. (%)
- Headache, entinostat-related AE of all grades [4, 8]: 0 No. (%)
- Hypoalbuminemia, entinostat-related AE of all grades [4, 8]: 0 No. (%)
- Hypocalcemia, entinostat-related AE of all grades [4, 8]: 0 No. (%)
- Hypokalemia, entinostat-related AE of all grades [4, 8]: 0 No. (%)
- Hypoproteinemia, entinostat-related AE of all grades [4, 8]: 0 No. (%)
- LDH increase, entinostat-related AE of all grades [4, 8]: 0 No. (%)
- Leukopenia, entinostat-related AE of all grades [4, 8]: 3 (75) No. (%)
- Limb pain, entinostat-related AE of all grades [4, 8]: 0 No. (%)
- Nausea, entinostat-related AE of all grades [4, 8]: 0 No. (%)
- Neutropenia, entinostat-related AE of all grades [4, 8]: 3 (75) No. (%)
- Palpitation, entinostat-related AE of all grades [4, 8]: 0 No. (%)
- Serum Ca^2+ decrease, entinostat-related AE of all grades [4, 8]: 0 No. (%)
- Serum Na+ decrease, entinostat-related AE of all grades [4, 8]: 0 No. (%)
- Serum albumin decrease, entinostat-related AE of all grades [4, 8]: 0 No. (%)
- Serum phosphate decrease, entinostat-related AE of all grades [4, 8]: 0 No. (%)
- Serum urea increase, entinostat-related AE of all grades [4, 8]: 0 No. (%)
- Thrombocytopenia, entinostat-related AE of all grades [4, 8]: 0 No. (%)
- Γ-GT elevation, entinostat-related AE of all grades [4, 8]: 0 No. (%)
- α-HBDH elevation, entinostat-related AE of all grades [4, 8]: 0 No. (%)
- Cases of CTCAE grade 3 AE ([4]; Stage I, 5 mg/week group): four
- AKP elevation, entinostat-related AE of all grades [4, 9]: 2 (16.7) No. (%)
- ALT elevation, entinostat-related AE of all grades [4, 9]: 2 (16.7) No. (%)
- AST elevation, entinostat-related AE of all grades [4, 9]: 2 (16.7) No. (%)
- Abdominal pain, entinostat-related AE of all grades [4, 9]: 2 (16.7) No. (%)
- Anemia, entinostat-related AE of all grades [4, 9]: 0 No. (%)
- Back pain, entinostat-related AE of all grades [4, 9]: 3 (25) No. (%)
- Chest pain, entinostat-related AE of all grades [4, 9]: 2 (16.7) No. (%)
- Creatine increase, entinostat-related AE of all grades [4, 9]: 0 No. (%)
- Creatinine phosphokinase increase, entinostat-related AE of all grades [4, 9]: 0 No. (%)
- Debilitation, entinostat-related AE of all grades [4, 9]: 2 (16.7) No. (%)
- Diarrhea, entinostat-related AE of all grades [4, 9]: 0 No. (%)
- Fatigue, entinostat-related AE of all grades [4, 9]: 2 (16.7) No. (%)
- Flatulence, entinostat-related AE of all grades [4, 9]: 2 (16.7) No. (%)
- Headache, entinostat-related AE of all grades [4, 9]: 3 (25) No. (%)
- Hypoalbuminemia, entinostat-related AE of all grades [4, 9]: 0 No. (%)
- Hypocalcemia, entinostat-related AE of all grades [4, 9]: 0 No. (%)
- Hypokalemia, entinostat-related AE of all grades [4, 9]: 0 No. (%)
- Hypoproteinemia, entinostat-related AE of all grades [4, 9]: 0 No. (%)
- LDH increase, entinostat-related AE of all grades [4, 9]: 0 No. (%)
- Leukopenia, entinostat-related AE of all grades [4, 9]: 7 (58.3) No. (%)
- Limb pain, entinostat-related AE of all grades [4, 9]: 0 No. (%)
- Neutropenia, entinostat-related AE of all grades [4, 9]: 4(33.3) No. (%)
- Palpitation, entinostat-related AE of all grades [4, 9]: 2 (16.7) No. (%)
- Serum Ca^2+ decrease, entinostat-related AE of all grades [4, 9]: 0 No. (%)
- Serum Na+ decrease, entinostat-related AE of all grades [4, 9]: 0 No. (%)
- Serum albumin decrease, entinostat-related AE of all grades [4, 9]: 0 No. (%)
- Serum phosphate decrease, entinostat-related AE of all grades [4, 9]: 0 No. (%)
- Serum urea increase, entinostat-related AE of all grades [4, 9]: 0 No. (%)
- Thrombocytopenia, entinostat-related AE of all grades [4, 9]: 2 (16.7) No. (%)
- Γ-GT elevation, entinostat-related AE of all grades [4, 9]: 2 (16.7) No. (%)
- α-HBDH elevation, entinostat-related AE of all grades [4, 9]: 2 (16.7) No. (%)
- AKP elevation, entinostat-related AE of all grades [4, 10]: 0 No. (%)
- ALT elevation, entinostat-related AE of all grades [4, 10]: 0 No. (%)
- AST elevation, entinostat-related AE of all grades [4, 10]: 0 No. (%)
- Abdominal pain, entinostat-related AE of all grades [4, 10]: 0 No. (%)
- Anemia, entinostat-related AE of all grades [4, 10]: 0 No. (%)
- Back pain, entinostat-related AE of all grades [4, 10]: 0 No. (%)
- Chest pain, entinostat-related AE of all grades [4, 10]: 0 No. (%)
- Creatine increase, entinostat-related AE of all grades [4, 10]: 0 No. (%)
- Creatinine phosphokinase increase, entinostat-related AE of all grades [4, 10]: 0 No. (%)
- Debilitation, entinostat-related AE of all grades [4, 10]: 0 No. (%)
- Diarrhea, entinostat-related AE of all grades [4, 10]: 0 No. (%)
- Fatigue, entinostat-related AE of all grades [4, 10]: 0 No. (%)
- Flatulence, entinostat-related AE of all grades [4, 10]: 0 No. (%)
- Headache, entinostat-related AE of all grades [4, 10]: 0 No. (%)
- Hypoalbuminemia, entinostat-related AE of all grades [4, 10]: 0 No. (%)
- Hypocalcemia, entinostat-related AE of all grades [4, 10]: 0 No. (%)
- Hypokalemia, entinostat-related AE of all grades [4, 10]: 0 No. (%)
- Hypoproteinemia, entinostat-related AE of all grades [4, 10]: 0 No. (%)
- LDH increase, entinostat-related AE of all grades [4, 10]: 0 No. (%)
- Leukopenia, entinostat-related AE of all grades [4, 10]: 0 No. (%)
- Limb pain, entinostat-related AE of all grades [4, 10]: 0 No. (%)
- Nausea, entinostat-related AE of all grades [4, 10]: 0 No. (%)
- Neutropenia, entinostat-related AE of all grades [4, 10]: 2 (66.7) No. (%)
- Palpitation, entinostat-related AE of all grades [4, 10]: 0 No. (%)
- Serum Ca^2+ decrease, entinostat-related AE of all grades [4, 10]: 0 No. (%)
- Serum Na+ decrease, entinostat-related AE of all grades [4, 10]: 0 No. (%)
- Serum albumin decrease, entinostat-related AE of all grades [4, 10]: 0 No. (%)
- Serum phosphate decrease, entinostat-related AE of all grades [4, 10]: 0 No. (%)
- Serum urea increase, entinostat-related AE of all grades [4, 10]: 0 No. (%)
- Thrombocytopenia, entinostat-related AE of all grades [4, 10]: 0 No. (%)
- Γ-GT elevation, entinostat-related AE of all grades [4, 10]: 0 No. (%)
- α-HBDH elevation, entinostat-related AE of all grades [4, 10]: 0 No. (%)
- Patients with entinostat-related AEs ([4]; Stage I, all 19 patients): 100%
- Dose-limiting toxicity (DLT) in Stage I ([4]; all dose groups (3, 5, 7 mg/week)): no patients experienced a DLT; also recorded: no DLT events occurred
- Grade 3/4 neutropenia [4, 11]: 31.6%
- Grade 3/4 thrombocytopenia [4, 11]: 15.8%
- Median tolerance limit (MLT) ([4]; throughout the trial, up to 7 mg/week): not achieved
- Dose dependence of exposure (Cmax, AUC) ([5]; 3–7 mg): increased dose proportionally; also recorded: linear relationship between AUC0-168 and entinostat dose
- Tmax ([5]; Day 22, 5 mg/week oral, N=12, median (Min., Max.)): 0.50 (0.25, 8.00) h
- Tmax ([5]; female, human, plasma, oral): ~0.5 h
- half-life ([5]; female, human, plasma, oral): 38.3 to 65.3 h
- AUC(0-inf) [5, 12]: 572 ± 122 ng·h/mL
- Cmax [5, 12]: 49.2 ± 8.38 ng/mL
- half-life [5, 12]: 38.3 h
- AUC(0-inf) [5, 13]: 609 ± 44.3 ng·h/mL
- Cmax [5, 13]: 55.7 ± 38.2 ng/mL
- Tmax [5, 13]: 0.47 h
- half-life [5, 13]: 65.3 h
- AUC(0-inf) [5, 14]: 1070 ± 364 ng·h/mL
- Cmax [5, 14]: 101 ± 62.1 ng/mL
- half-life [5, 14]: 51.7 h
- AUC(0-inf) [5, 15]: 1310 ± 349 ng·h/mL
- Cmax [5, 15]: 107 ± 63.2 ng/mL
- half-life [5, 15]: 61.9 h
- AUC(0-inf) [5, 16]: 1380 ± 206 ng·h/mL
- Cmax [5, 16]: 154 ± 39.2 ng/mL
- Tmax [5, 16]: 0.55 h
- half-life [5, 16]: 48.1 h
- AUC(0-inf) [5, 17]: 1650 ± 452 ng·h/mL
- Cmax [5, 17]: 122 ± 76.1 ng/mL
- half-life [5, 17]: 56.2 h
